Paper PMC9202693 (The Journal of General Physiology, 2022)
Entries after “also recorded” stand apart in the source; their conditions may differ. Read-outs that look alike come from different tables or passages of the source. Positions of bridges follow the written chain, without caps; N, C: chain ends. Residues, ends and D or L forms follow the SMILES beside them. No end group written: not given here.

How the values were obtained:
KV1.2 [1] = molecular target: T1, KV1.2 (Homo sapiens, UniProt P16389); assay: Whole-cell patch-clamp block of KV1.2 current, transiently transfected CHO cells; format: cell-based
In short: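 hKV1.2 was expressed transiently in CHO cells, and GFP-positive cells were recorded 24–36 h after transfection. Whole-cell currents were evoked by 15-ms pulses to +50 mV from −120 mV every 15 s at 20–25°C, with leak below 10%, using gravity perfusion. RCF was peak I/I0 at equilibrium block.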

KV1.3 [2] = molecular target: T2, KV1.3 (Homo sapiens, UniProt P22001); format: cell-based
In short: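 PBMCs from healthy donors were cultured 3–6 days in RPMI 1640 with 10% FBS and PHA (2, 5 or 10 µg/ml) to raise KV1.3. Whole-cell currents were evoked by 15-ms pulses to +50 mV from −120 mV every 15 s at 20–25°C, with gravity perfusion. Remaining current fraction was peak I/I0 at equilibrium block. Points (3–5 records each) were Hill-fitted for Kd and H. Perfusion control was 10 mM TEA+; wash-out used toxin-free solution.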

KV1.2 [3] = molecular target: T1, KV1.2; assay: Binding kinetics of Cm28 block of KV1.2; format: cell-based
In short: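 KV1.2 transiently transfected into CHO cells; GFP-positive cells recorded 24–36 h post-transfection by whole-cell voltage clamp. Normal bath (mM): 145 NaCl, 5 KCl, 2.5 CaCl2, 1 MgCl2, 5.5 glucose, 10 HEPES, pH 7.35. 15-ms pulses to +50 mV from Vh −120 mV every 15 s with 2 nM toxin. Normalized peak current versus time fitted single-exponentially for wash-in/wash-out (τon, τoff); kon, koff from bimolecular model.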

KV1.3 [4] = molecular target: T2, KV1.3; assay: Binding kinetics of Cm28 block of KV1.3; format: cell-based
In short: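 Activated human peripheral T lymphocytes (PHA-stimulated PBMCs) recorded by whole-cell voltage clamp in normal Na+-based bath, pH 7.35. 15-ms pulses to +50 mV from Vh −120 mV every 15 s. Wash-in and wash-out time courses of normalized peak current fitted with single exponentials. 1/τon and 1/τoff versus toxin concentration fitted by linear regression to give kon and koff, assuming simple bimolecular binding.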

KV1.2 [5] = molecular target: T1, KV1.2; assay: Voltage dependence of activation; format: cell-based; conditions: KV1.2, 2 nM Cm28
In short: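 CHO cells were transiently transfected with GFP-tagged hKV1.2 and recorded by whole-cell clamp 24–36 h later at 20–25°C. For G-V, 300-ms steps from −70 to +80 mV in 10 mV increments were applied, with tail currents at −120 mV normalized to the maximum. For instantaneous I-V, 200-ms ramps to +50 mV were used. Pulses were given every 15 s. Traces are three-trace averages in control and at equilibrium block.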

hKV1.1 = assay: Selectivity, patch-clamp, hKV1.1 in CHO cells; format: cell-based, human
In short: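 hKV1.1 (KCNA1, GFP-tagged vector) transiently transfected into CHO cells with Lipofectamine; GFP-positive cells recorded 24–36 h later by whole-cell voltage clamp. Normal bath (mM): 145 NaCl, 5 KCl, 2.5 CaCl2, 1 MgCl2, 5.5 glucose, 10 HEPES, pH 7.35. Remaining current fraction = peak current with/without 150 nM toxin at equilibrium block; mean ± SEM.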

hKV1.5 = assay: Selectivity, patch-clamp, hKV1.5 in CHO cells; format: cell-based, human; conditions: 150 nM Cm28, 8–20 pulses (2–5 min), n ≥ 3
In short: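 Whole-cell KV1.5 currents recorded in normal bath (mM): 145 NaCl, 5 KCl, 2.5 CaCl2, 1 MgCl2, 5.5 glucose, 10 HEPES, pH 7.35. Remaining current fraction calculated as the ratio of peak currents with and without 150 nM test compound after 8–20 repeated depolarizing pulses (2–5 min). Reported as mean ± SEM, n ≥ 3.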

hKV11.1 (hERG1) = assay: Selectivity, patch-clamp, hKV11.1 in human embryonic kidney 293 cells; format: cell-based; conditions: 150 nM Cm28, 8–20 pulses (2–5 min), n ≥ 3
In short: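 HEK293 cells stably expressing hKV11.1. Pipette (mM): 140 KCl, 2 MgCl2, 10 HEPES, 10 EGTA, pH 7.3. Step to +20 mV (1.25 s) from Vh −80 mV, then −40 mV (2 s), every 30 s. Peak tail current I/I0 at 150 nM after 8–20 pulses; n ≥ 3.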

hKCa3.1 = assay: Selectivity, patch-clamp, hKCa3.1 in CHO cells; format: cell-based, human; conditions: 150 nM Cm28, 8–20 pulses (2–5 min), n ≥ 3
In short: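 Whole-cell KCa3.1 currents recorded with 150-ms ramps to +50 mV from −120 mV every 10 s. Bath (mM): 145 Na L-aspartate, 5 KCl, 10 HEPES, 5.5 glucose, 2.5 CaCl2, 1 MgCl2, pH 7.4. Pipette (mM): 150 K-Asp, 5 HEPES, 8.5 CaCl2, 1.0 MgCl2, pH 7.22. Peak I/I0 at 150 nM after 8–20 pulses (2–5 min); mean ± SEM, n ≥ 3.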

mKCa1.1 = assay: Selectivity, patch-clamp, mKCa1.1 in human embryonic kidney 293 cells; format: cell-based; conditions: 150 nM Cm28, 8–20 pulses (2–5 min), n ≥ 3
In short: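 HEK293 cells stably expressing mKCa1.1 recorded in whole-cell mode in normal bath (145 NaCl, 5 KCl, 2.5 CaCl2, 1 MgCl2, 5.5 glucose, 10 HEPES mM, pH 7.35). Cells depolarized to +100 mV for 600 ms from Vh −100 mV. Peak I/I0 at 150 nM after 8–20 pulses (2–5 min); mean ± SEM, n ≥ 3.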

hNaV1.4 = assay: Selectivity, patch-clamp, hNaV1.4 in human embryonic kidney 293 cells; format: cell-based; conditions: 150 nM Cm28, 8–20 pulses (2–5 min), n ≥ 3
In short: (§1)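 Whole-cell Na+ currents evoked by 15-ms steps to 0 mV every 10 s. Normal Na+-based bath, pH 7.35. Pipette (mM): 10 NaCl, 105 CsF, 10 HEPES, 10 EGTA, pH 7.2. Remaining peak current fraction at 150 nM after 8–20 pulses (2–5 min); mean ± SEM, n ≥ 3. NaV1.4 was recorded in HEK293 cells stably expressing the channel.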

hNaV1.5 = assay: Selectivity, patch-clamp, hNaV1.5 in CHO cells; format: cell-based, human; conditions: 150 nM Cm28, 8–20 pulses (2–5 min), n ≥ 3
In short: as §1

hHV1 = assay: Selectivity, patch-clamp, hHV1 in CHO cells; format: cell-based, human; conditions: 150 nM Cm28, 8–20 pulses (2–5 min), n ≥ 3
In short: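 Whole-cell proton current measured with a 1.0-s ramp to +100 mV from Vh −60 mV every 15 s. Bath (mM): 60 Na L-aspartate, 80 MES, 5.5 glucose, 6 MgCl2, pH 7.4. Pipette (mM): 90 Na L-aspartate, 80 MES, 6 MgCl2, 3.3 glucose, pH 6.17. Remaining current fraction (peak I/I0) taken at 150 nM after 8–20 pulses; mean ± SEM, n ≥ 3.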

CD4^+ TEM lymphocytes [6] = assay: LDH cytotoxicity assay; format: cell-based, human; conditions: for cytotoxicity (LDH): 24 h culture, 1.5 μM Cm28 or 50 nM rMgTx, quiescent or TCR-activated cells, three independent experiments
In short: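 CD4+ TEM cells, unstimulated or anti-CD3-stimulated, were cultured 24 h with or without test peptide. Medium samples were mixed with LDH reaction substrate for 30 min in the dark, then stop solution was added. Activity was taken as A490 minus A680, and percent cytotoxicity was calculated against controls. Spontaneous and maximum controls were sterile water and lysis buffer (45 min, 37°C). Positive control: 50 mM NaN3. Three donors, two technical repeats, mean ± SEM.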

[7] = system: CD40L expression in CD4^+ TEM lymphocytes; assay: Expression of CD40L; format: cell-based, human
In short: (§2)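 CD4+ TEM cells were isolated from healthy-donor PBMCs by negative magnetic selection and held at 1 × 10^6 cells/ml in RPMI 1640 with 10% FBS. They were pre-incubated 30 min with test peptide, then stimulated 24 h at 37°C on plate-bound anti-CD3 (OKT3, 1 µg/well) with toxin kept present. Cells were stained 20 min at 4°C with anti-CD25 and anti-CD154. Gating was FSC/SSC, 10,000 events. MFI was normalized to the stimulated untreated control. Duplicates, three donors.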

[8] = system: IL2R expression in CD4^+ TEM lymphocytes; assay: Expression of IL2R; format: cell-based, human
In short: as §2

KV channels = conditions: ref Bartok et al., 2014, cited from earlier work
CD4^+ TEM lymphocytes [9] = assay: Cell viability, Zombie NIR flow cytometry; format: cell-based, human; conditions: 24 h culture, 1.5 μM Cm28 or 50 nM rMgTx, quiescent or TCR-activated cells, three independent experiments
[10] = 1.5 µM Cm28, anti-CD3–activated, 24 h
[11] = US + Cm28 (1.5 µM), not exposed to anti-CD3
[12] = 5 nM rMgTx, 30 min pre-incubation, 24 h anti-CD3 stimulation, decreased to

T1 sequence (P16389 whole entry, the tested form may be a part): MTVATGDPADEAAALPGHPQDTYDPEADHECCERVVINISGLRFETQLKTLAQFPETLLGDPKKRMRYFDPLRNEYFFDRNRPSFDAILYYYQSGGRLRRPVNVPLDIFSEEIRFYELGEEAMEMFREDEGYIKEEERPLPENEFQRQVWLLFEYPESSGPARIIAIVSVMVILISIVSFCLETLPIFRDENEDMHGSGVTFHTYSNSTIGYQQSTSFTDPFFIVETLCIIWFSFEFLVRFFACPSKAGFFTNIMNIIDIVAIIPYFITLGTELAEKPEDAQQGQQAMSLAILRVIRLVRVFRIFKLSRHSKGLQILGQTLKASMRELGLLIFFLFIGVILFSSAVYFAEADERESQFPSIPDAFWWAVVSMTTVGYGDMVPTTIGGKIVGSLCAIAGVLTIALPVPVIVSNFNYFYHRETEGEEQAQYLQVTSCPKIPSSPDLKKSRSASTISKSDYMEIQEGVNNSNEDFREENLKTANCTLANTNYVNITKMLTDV
T2 sequence (P22001 whole entry, the tested form may be a part): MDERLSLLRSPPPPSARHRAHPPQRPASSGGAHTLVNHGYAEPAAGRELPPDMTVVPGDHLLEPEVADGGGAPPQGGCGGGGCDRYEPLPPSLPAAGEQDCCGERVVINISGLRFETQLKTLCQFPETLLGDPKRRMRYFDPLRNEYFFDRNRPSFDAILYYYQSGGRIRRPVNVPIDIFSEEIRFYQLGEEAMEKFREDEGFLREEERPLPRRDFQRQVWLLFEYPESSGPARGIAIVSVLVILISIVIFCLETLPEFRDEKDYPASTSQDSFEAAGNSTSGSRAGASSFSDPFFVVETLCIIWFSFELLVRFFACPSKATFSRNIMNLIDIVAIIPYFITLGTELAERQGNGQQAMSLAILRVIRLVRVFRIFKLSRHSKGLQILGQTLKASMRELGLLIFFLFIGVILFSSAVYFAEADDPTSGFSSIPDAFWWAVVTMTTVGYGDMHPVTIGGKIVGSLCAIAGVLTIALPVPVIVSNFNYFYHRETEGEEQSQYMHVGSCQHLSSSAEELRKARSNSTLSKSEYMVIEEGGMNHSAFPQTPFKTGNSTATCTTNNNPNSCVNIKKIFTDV

CC(C)[C@@H]1NC(=O)[C@@H]2CSSC[C@H](NC(=O)[C@@H](N)CCCCN)C(=O)N[C@@H](CCCNC(=N)N)C(=O)N[C@@H](CCC(=O)O)C(=O)N[C@H]3CSSC[C@H](NC(=O)[C@H](CCCCN)NC(=O)CNC(=O)[C@H](CC(N)=O)NC1=O)C(=O)N[C@@H](C(C)C)C(=O)N[C@H](C(=O)N1CCC[C@H]1C(=O)N[C@@H](C)C(=O)O)CSSC[C@H](NC(=O)[C@H](CO)NC(=O)[C@@H]1CCCN1C(=O)[C@H](CO)NC(=O)[C@H]([C@@H](C)O)NC(=O)[C@H](CC(N)=O)NC(=O)CNC3=O)C(=O)N[C@@H](Cc1ccc(O)cc1)C(=O)N[C@@H](Cc1ccccc1)C(=O)N[C@@H](CO)C(=O)NCC(=O)N[C@@H](CC(N)=O)C(=O)N2 [Cm28] (H-KCRECGNTSPSCYFSGNCVNGKCVCPA-OH; disulfide 2-18, 5-23, 12-25; N-terminus assumed)
Hill coefficient (H) (KV1.2 [1]; KV1.2, Hill fit of dose-response, n = 3–5): 1.04
recovery from block, % of control current (KV1.2 [1]; wash-out with toxin-free solution after 2 nM Cm28, took several minutes): ~85%
Hill coefficient (H) (KV1.3 [2]; KV1.3, Hill fit of dose-response, n = 3–5): 0.93
inhibition at 0.002 µM (KV1.3 [2]; read-out: inhibition of current at block equilibrium): ~58%
time for 90% recovery from block (KV1.3 [2]; wash-out with toxin-free solution after 2 nM Cm28): 10 min
koff (KV1.2 [3]): 0.0013 s⁻¹
kon (KV1.2 [3]): 1.1e+06 M⁻¹ s⁻¹
koff (KV1.3 [4]): 0.0028 ± 0.000215 s⁻¹
kon (KV1.3 [4]): 1.3e+06 M⁻¹ s⁻¹
shift in G-V curve / activation threshold (KV1.2 [5]): did not introduce any substantial shift in the G-V curve of KV1.2
reduction of KV1.1 current (hKV1.1; 150 nM Cm28, equilibrium block): ~27%
fold less affinity for KV1.1 (vs KV1.2 and KV1.3) (hKV1.1; compared with KV1.2 and KV1.3): ~400 fold
inhibition of KV1.1 (hKV1.1; text of Discussion, high concentration ∼100× of Kd for KV1.3): did not inhibit
inhibition of KV1.5 (hKV1.5): did not inhibit
inhibition of KV11.1 (hKV11.1 (hERG1)): did not inhibit
inhibition of KCa3.1 (hKCa3.1): did not inhibit
inhibition of KCa1.1 (mKCa1.1): did not inhibit
inhibition of NaV1.4 (hNaV1.4): did not inhibit
inhibition of NaV1.5 (hNaV1.5): did not inhibit
inhibition of hHV1 (hHV1): did not inhibit
cytotoxicity (LDH) (CD4^+ TEM lymphocytes [6]): < 1%
CD40L expression in activated cells [7, 10]: strongly inhibited; also recorded: significantly reduced
CD40L expression in unstimulated cells [7, 11]: no change
IL2R expression in activated cells [8, 10]: strongly inhibited; also recorded: significantly reduced
IL2R expression in unstimulated cells [8, 11]: no change

[N-]=[N+]=[N-].[Na+] [NaN3, sodium azide]
cytotoxicity (LDH), positive control (CD4^+ TEM lymphocytes [6]; 50 mM NaN3): 15%

CC[N+](CC)(CC)CC.[Cl-] [TEA^+, reference compound]
inhibition in peak current, perfusion control (KV1.3 [2]; 10 mM TEA^+, KV1.3): ~50%

ChTx [reference compound]
inhibition in peak current, perfusion control (KV1.2 [1]; 14 nM ChTx, KV1.2): ~50%
block of KV1.x channel subtypes (KV channels): blocks more than one KV1.x channel subtypes with high affinity

MgTx (TIINVKCTSPKQCLPPCKAQFGQSAGAKCMNGKCKCYPH; UniProt P40755 1-39, looked up)
block of KV1.x channel subtypes (KV channels): blocks more than one KV1.x channel subtypes with high affinity
block of KV1.x channel subtypes (KV channels; listed as margatoxin): blocks different KV channels

rMgTx (TIINVKCTSPKQCLPPCKAQFGQSAGAKCMNGKCKCYPH; ends and bridges not checked; cysteine pairing not given here; UniProt P40755 1-39, looked up) [reference compound]
viable cells (CD4^+ TEM lymphocytes [9]): ≥ 90%
cytotoxicity (LDH) (CD4^+ TEM lymphocytes [6]): < 2%
CD40L expression, normalized to stimulated non-treated control [7, 12]: ~51%
IL2R expression, normalized to stimulated non-treated control [8, 12]: ~48%
